Laboratory results as given in ChEMBL document CHEMBL1125894, “Dual-action cephalosporins: cephalosporin 3'-quaternary ammonium quinolones” (1991).
Converted amounts (≈) assume the structure as drawn.

Columns and labels:
[1] = molecular target: T1, Penicillin-binding protein 1B (Escherichia coli K-12) (UniProt P02919); assay: Concentration required for 90% inhibition against 90 kDa penicillin-binding protein 1b binding using [14C]-Pen G as the radioligand.
T1 sequence (whole entry): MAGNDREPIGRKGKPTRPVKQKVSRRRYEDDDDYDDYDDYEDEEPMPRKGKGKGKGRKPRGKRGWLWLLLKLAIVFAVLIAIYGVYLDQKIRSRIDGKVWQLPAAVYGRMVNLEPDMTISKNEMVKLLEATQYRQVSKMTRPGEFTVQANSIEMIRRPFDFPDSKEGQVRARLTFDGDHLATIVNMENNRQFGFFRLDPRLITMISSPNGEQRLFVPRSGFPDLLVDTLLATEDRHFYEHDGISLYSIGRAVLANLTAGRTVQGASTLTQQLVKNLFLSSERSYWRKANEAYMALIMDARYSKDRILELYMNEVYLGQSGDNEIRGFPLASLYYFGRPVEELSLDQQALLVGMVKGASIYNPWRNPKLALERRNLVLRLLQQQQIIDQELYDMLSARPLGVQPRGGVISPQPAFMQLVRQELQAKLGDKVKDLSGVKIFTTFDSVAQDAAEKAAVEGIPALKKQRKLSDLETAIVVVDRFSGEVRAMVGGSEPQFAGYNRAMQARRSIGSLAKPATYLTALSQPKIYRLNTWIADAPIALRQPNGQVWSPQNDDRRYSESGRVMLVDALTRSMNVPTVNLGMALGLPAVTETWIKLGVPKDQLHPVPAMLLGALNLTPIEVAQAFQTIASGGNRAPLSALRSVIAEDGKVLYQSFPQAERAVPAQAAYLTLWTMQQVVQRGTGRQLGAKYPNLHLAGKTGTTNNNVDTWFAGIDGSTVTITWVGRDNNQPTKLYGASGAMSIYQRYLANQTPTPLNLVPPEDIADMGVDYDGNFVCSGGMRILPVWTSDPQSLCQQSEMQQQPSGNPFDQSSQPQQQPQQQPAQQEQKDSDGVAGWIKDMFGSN
Method in brief: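 Solubilized membranes from sonicated E. coli DC-0 were used. PBP binding was measured as inhibition of [14C]penicillin G binding to each PBP.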

Enterobacter cloacae [2] = assay: In vivo activity in murine against Enterobacter cloacae 5699 infection after sc administration.; format: functional
Method in brief: (§1)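 Mouse protection test in CD1 Swiss albino mice (18–20 g). Mice were infected intraperitoneally with 0.5 mL of a diluted bacterial suspension, then treated within 5 min with one 1.0 mL subcutaneous dose at the dorsal base of the neck. Doses ranged from 0.05 to 250 mg/kg, with six mice per group. ED50 was calculated by the Reed–Muench method.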

Serratia marcescens = assay: In vitro antibacterial activity against Serratia marcescens SM; format: functional
Method in brief: (§2)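 Serial 2-fold dilutions in the NCCLS broth microdilution method for aerobic nonfastidious organisms, with an 18-h incubation. The value is reported as the minimum inhibitory concentration (MIC).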

Klebsiella pneumoniae = assay: In vivo activity in murine against Klebsiella pneumoniae A infection after sc administration.; format: functional; method in brief: as §1
Streptococcus pyogenes = assay: In vivo activity in murine against Streptococcus pyogenes 4 infection after sc administration.; format: functional; method in brief: as §1
Staphylococcus aureus [3] = assay: In vitro antibacterial activity against Staphylococcus aureus Smith(MS); format: functional
Method in brief: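 Staphylococci were tested by the standard agar dilution procedure using serial 2-fold dilutions of agent. The value is reported as the MIC.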

Escherichia coli [4] = assay: In vitro antibacterial activity against Escherichia coli 257; format: functional; method in brief: as §2
Pseudomonas aeruginosa = assay: In vivo activity in murine against Pseudomonas aeruginosa 5712 infection after sc administration.; format: functional; conditions: Pseudomonas aeruginosa, sc; read-out: ED50
Method in brief: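 Mouse protection test in CD1 Swiss albino mice (18–20 g) infected intraperitoneally with 0.5 mL of diluted P. aeruginosa suspension. Mice received 1.0 mL subcutaneously at the neck base within 5 min of infection and a second treatment 3 h after infection. Doses ranged from 0.05 to 250 mg/kg, with six mice per group. ED50 was calculated by the Reed–Muench method.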

Staphylococcus aureus [5] = assay: In vivo activity in murine against Staphylococcus aureus Smith (MS) infection after sc administration.; format: functional; method in brief: as §1
Escherichia coli [6] = assay: Antibacterial activity against Escherichia coli DC-O; format: functional; method in brief: as §2
Escherichia coli [7] = assay: In vivo activity in murine against Escherichia coli 257 infection after sc administration.; format: functional; conditions: Escherichia coli, sc; read-out: ED50; method in brief: as §1
Enterobacter cloacae [8] = assay: In vitro antibacterial activity against Enterobacter cloacae P99; format: functional; method in brief: as §2

With `CC(C)(O/N=C(\C(=O)N[C@@H]1C(=O)N2C(C(=O)[O-])=C(C[N+]3(C)CCN(c4c(F)cc5c(=O)c(C(=O)O)cn(CCF)c5c4F)CC3)CS[C@H]12)c1csc(N)n1)C(=O)O` the Concentration [1] was 30 µg/mL, the ED50 (Enterobacter cloacae [2]) was < 5 mg/kg and the MIC (Serratia marcescens) was 1 µg/mL (≈ 1.19 µM). For the same compound, the ED50 (Klebsiella pneumoniae) was 3 mg/kg, the ED50 (Streptococcus pyogenes) was 54 mg/kg and the MIC (Staphylococcus aureus [3]) was 16 µg/mL (≈ 19.1 µM). For the same compound, the MIC (Escherichia coli [4]) was 0.25 µg/mL (≈ 0.299 µM), the ED50 (Pseudomonas aeruginosa) was > 250 mg/kg and the ED50 (Staphylococcus aureus [5]) was 2.6 mg/kg. It also gave an MIC (Escherichia coli [6]) of 0.2 µg/mL (≈ 0.239 µM), an ED50 (Escherichia coli [7]) of 0.28 mg/kg and an MIC (Enterobacter cloacae [8]) of 1 µg/mL (≈ 1.19 µM).
